A short description of experiment [1]: Antiplatelet activity in human platelet rich plasma assessed as inhibition of platelet factor-3 release at 100 ug/ml after 20 mins relative to control. It is filed as functional. The procedure, abridged:
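Test compound solution was incubated in human citrated PRP at 37° for 20 min. PF3 activity was then measured by a modified Stypven test, with plasma diluted 1:10.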

A short description of experiment [2]: Antiplatelet activity in human platelet rich plasma assessed as inhibition of ADP-induced platelet aggregation at 30 ug/ml after 20 mins by aggregometric analysis relative to control. The class given is functional. An outline of the steps: (§1)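 Human blood came from fasting donors who had taken no drugs for 5 days. It was citrated 1:9 with 3.8% sodium citrate. PRP was prepared at 100g for 10 min and PPP at 1500g for 15 min, and PRP was diluted with autologous PPP to 400000 platelets/mm³. Compound or saline control was incubated 20 min at 37°, then ADP was added at 2 μg/ml final. Percent inhibition was calculated from maximal ΔT, test vs control.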

A short description of experiment [3]: Antiplatelet activity in human platelet rich plasma assessed as platelet factor-3 release at 300 ug/ml after 20 mins relative to control.
Experiment [4] in a line: Antiplatelet activity in human platelet rich plasma assessed as inhibition of ADP-induced platelet aggregation at 100 ug/ml after 20 mins by aggregometric analysis relative to control. It is filed as functional. The procedure, abridged: as §1
Experiment [5] is described as follows: Antiplatelet activity in human platelet rich plasma assessed as inhibition of ADP-induced platelet aggregation at 10 ug/ml after 20 mins by aggregometric analysis relative to control. It is filed as functional. An outline of the steps: as §1

Regarding `CC(/N=C1\CCCCCN1)c1ccc2c(ccc3ccccc32)c1.Cl` (stereo unspecified), the “%max” value in experiment [1] was 0.06%; in experiment [3] it was 2.6%. Also, in experiment [2], the inhibition at 30 µg/mL came to 43%. Also, the inhibition at 100 µg/mL in experiment [4] was 100%. Moreover, in experiment [5], the inhibition at 10 µg/mL was determined as 4%.
In the case of `CC(/N=C1\CCCCCN1)c1ccc(C=C(c2ccccc2)c2ccccc2)cc1.Cl` (stereo unspecified), the “%max” value in experiment [1] was 0.23%; in experiment [3] it was 2.3%. Further, the inhibition at 30 µg/mL in experiment [2] worked out at 21%. In addition, the inhibition at 100 µg/mL in experiment [4] was determined as 100%. For the same molecule, the inhibition at 10 µg/mL in experiment [5] is 0%.
For `CC(/N=C1\CCCN1C)c1ccc(CCc2ccccc2)cc1` (stereo unspecified), the inhibition at 30 µg/mL in experiment [2] turned out to be 29%. Further, the inhibition at 100 µg/mL in experiment [4] stood at 100%.
For `CC(/N=C1\CCCCCN1)c1ccccc1OCCc1ccccc1` (stereo unspecified), the inhibition at 30 µg/mL in experiment [2] came to 30%. Besides, the inhibition at 100 µg/mL in experiment [4] came out at 81%. Also, in experiment [5], the inhibition at 10 µg/mL turned out to be 11%.
Regarding `CC(/N=C1\CCCCCN1)c1ccc(C=C2c3ccccc3-c3ccccc32)cc1.Cl` (stereo unspecified), the “%max” value in experiment [1] was found to be 0.02%; in experiment [3], 0.42%. Moreover, in experiment [2], the inhibition at 30 µg/mL was determined as 38%. Besides, the inhibition at 100 µg/mL in experiment [4] turned out to be 100%. For the same molecule, in experiment [5], the inhibition at 10 µg/mL was found to be 6%.
Consider `CCCCCCCCCCCCCc1ccc(C(C)/N=C2\CCCCCN2)cc1` (stereo unspecified), for which the inhibition at 30 µg/mL in experiment [2] came to 33%. Further, in experiment [4], the inhibition at 100 µg/mL is 100%. Further, in experiment [5], the inhibition at 10 µg/mL stood at 16%.
For `CC(/N=C1\CCCCCN1)c1ccc(C2CCCCC2)cc1.Cl` (stereo unspecified), the “%max” value in experiment [1] amounted to 0.004%; in experiment [3] it was 0.62%. The inhibition at 30 µg/mL in experiment [2] was 31%. In addition, the inhibition at 100 µg/mL in experiment [4] is 100%. Moreover, in experiment [5], the inhibition at 10 µg/mL was 9%.
For the molecule `CC(/N=C1\CCCCCN1)c1ccc(OCCCc2ccccc2)cc1` (stereo unspecified), the inhibition at 100 µg/mL in experiment [4] turned out to be 74%.
On the same count and under the same terms, the value for `CC(/N=C1\CCCCCN1)c1ccc2oc3ccccc3c2c1` (stereo unspecified) was 67%.
Consider `CC(/N=C1\CCCCCCCN1)c1ccc2c(c1)Cc1ccccc1-2` (stereo unspecified), for which the inhibition at 30 µg/mL in experiment [2] was 62%. Besides, in experiment [4], the inhibition at 100 µg/mL is 100%. Besides, the inhibition at 10 µg/mL in experiment [5] amounted to 6%.
For the molecule `CC(/N=C1\CCCN1)c1cccc(OCCCCOc2ccccc2)c1` (stereo unspecified), the inhibition at 30 µg/mL in experiment [2] was found to be 16%. Moreover, the inhibition at 100 µg/mL in experiment [4] amounted to 100%. For the same molecule, the inhibition at 10 µg/mL in experiment [5] is 0%.
Consider `CC(/N=C1\CCCCCN1)c1cc(C(C)(C)C)cc2c1CCC2(C)C` (stereo unspecified), for which the inhibition at 30 µg/mL in experiment [2] was 22%. The inhibition at 100 µg/mL in experiment [4] amounted to 100%. Moreover, the inhibition at 10 µg/mL in experiment [5] is 0%.
Turning to `CC(/N=C1\CCCN1)c1ccc2oc3ccccc3c2c1` (stereo unspecified), in experiment [2], the inhibition at 30 µg/mL was found to be 42%. For the same molecule, in experiment [4], the inhibition at 100 µg/mL turned out to be 100%. In addition, the inhibition at 10 µg/mL in experiment [5] turned out to be 10%.
For the molecule `CC(/N=C1\CCCCCN1)c1ccc(OCCCOc2ccccc2)cc1` (stereo unspecified), the inhibition at 30 µg/mL in experiment [2] amounted to 14%. Besides, the inhibition at 100 µg/mL in experiment [4] stood at 100%. In addition, in experiment [5], the inhibition at 10 µg/mL amounted to 0%.
As for `CCCCCCCCCCCCOc1ccc(C(C)/N=C2\CCCCCN2)cc1` (stereo unspecified), the inhibition at 100 µg/mL in experiment [4] turned out to be 64%.
For `CC(/N=C1\CCCCCN1)c1ccc(-c2ccccc2)cc1.Cl` (stereo unspecified), the “%max” value is recorded as 0.04% in experiment [1] and 0.76% in experiment [3]. Moreover, in experiment [2], the inhibition at 30 µg/mL worked out at 44%. In experiment [4], the inhibition at 100 µg/mL worked out at 100%. Further, the inhibition at 10 µg/mL in experiment [5] was found to be 0%.
Consider `CC(/N=C1\CCCCCN1)c1ccc2c(c1)Cc1ccccc1-2.Cl` (stereo unspecified), for which the “%max” value is reported as 0.06% in experiment [1] and 1.5% in experiment [3]. Also, the inhibition at 30 µg/mL in experiment [2] was 43%. Also, in experiment [4], the inhibition at 100 µg/mL came to 100%. The inhibition at 10 µg/mL in experiment [5] was 0%.
With `Cc1cc2c(cc1C(C)/N=C1\CCCCCN1)C(C)(C)CCC2(C)C` (stereo unspecified), the inhibition at 100 µg/mL in experiment [4] was found to be 77%.
Take `CCN(CC)CCN(CC(O)c1ccccc1)c1cc(Cl)ccc1Cl` (stereo unspecified): the “%max” value in experiment [1] turned out to be 0.1%; in experiment [3], 0.52%. Also, in experiment [2], the inhibition at 30 µg/mL worked out at 10%. In addition, the inhibition at 100 µg/mL in experiment [4] was found to be 62%.

For the origin of these results see ChEMBL document CHEMBL3272255, “Substituted alpah-methylbenzyl and tricyclic arylalkyl lactamimides as inhibitors of blood platelet aggregation” (J Med Chem, 1976).
